Compound activity deposited in PubChem by several laboratories.
RanGTP-Impb inh = inhibitors of RanGTP-importin-beta interaction, primary screen, biochemical, FRET, CFP-Ran, YFP-importin-beta, homogeneous; Ran GTPase (GTP-bound) - importin-beta complex; cell-free CFP-Ran/YFP-importin-beta FRET ratio; inhibition, % (concentration not given with the values); hit rate 1.1% among 300,000;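 active means more than half of the replicate wells show a fall in the fluorescence ratio signal beyond about 16%, limit read from the data, passing the limit was not always enough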
Hck-Nef inh = inhibitors of Nef-activated human Hck kinase, primary screen, biochemical, Z-Lyte FRET, 384-well, Hck-YEEI. Tyrosine-protein kinase HCK (Homo sapiens), P08631. Recombinant Hck-YEEI plus Nef, Z-Lyte FRET kinase assay. inhibition, % at 20 µM. hit rate 0.68% among 220,000. AID 463187, 2010;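 active means Hck-Nef kinase inhibition above about 50%, limit read from the data; inactive means inhibition below that limit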
Target sequence (P08631 whole entry, looked up): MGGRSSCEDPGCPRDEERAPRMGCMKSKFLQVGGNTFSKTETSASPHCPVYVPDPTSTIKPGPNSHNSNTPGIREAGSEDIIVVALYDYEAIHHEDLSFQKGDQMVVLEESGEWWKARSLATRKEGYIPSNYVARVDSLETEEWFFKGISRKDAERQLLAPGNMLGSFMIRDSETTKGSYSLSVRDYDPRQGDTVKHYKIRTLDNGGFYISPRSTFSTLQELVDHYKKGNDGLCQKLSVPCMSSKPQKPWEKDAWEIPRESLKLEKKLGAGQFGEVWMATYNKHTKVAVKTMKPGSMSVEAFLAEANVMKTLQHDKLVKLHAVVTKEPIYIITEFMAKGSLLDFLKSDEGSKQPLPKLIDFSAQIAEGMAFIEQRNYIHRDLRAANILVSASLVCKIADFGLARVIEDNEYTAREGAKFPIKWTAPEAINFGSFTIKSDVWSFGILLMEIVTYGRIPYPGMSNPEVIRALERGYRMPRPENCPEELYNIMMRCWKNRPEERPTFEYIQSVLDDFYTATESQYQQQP
Runt-SMMHC FRET = inhibitors of RUNX1 Runt–CBFb-SMMHC binding, primary screen, biochemical, FRET, Cerulean-Runt, Venus-CBFb-SMMHC, uHTS; Runt-related transcription factor 1 (Homo sapiens) + Core-binding factor subunit beta …; Cerulean-Runt/Venus-CBFb-SMMHC FRET ratio 530/480, 1 h; inhibition, % at 20 µM; hit rate 0.74% among 220,000;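 active means mean inhibition across duplicate retests at 20 µM reaching about 50%, limit read from the data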;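 further: inhibitors lower the FRET ratio by blocking Runt binding to CBFb-SMMHC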
Runt-CBFb FRET = inhibitors of RUNX1 Runt–CBFb binding, primary screen, biochemical, FRET, Cerulean-Runt, Venus-CBFb, uHTS | hit rate 0.46% among 220,000 | inhibition, % at 20 µM | Cerulean-Runt/Venus-CBFb FRET ratio 530/480, 1 h;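 active means inhibition over about 50% at 20 µM in the single-dose screen, limit read from the data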
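test system = Cerulean-Runt domain fusion protein, energy donor | probe or stimulus = Venus-CBFb binding partner, 100 nM | incubation = two 1 h room-temperature incubations shielded from light | detection = fluorescence energy transfer, 422 nm excitation, 530/480 nm emission | measure = loss of energy transfer signal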
14-3-3 Bad inh = inhibitors of 14-3-3 zeta/Bad binding, primary screen, biochemical, TR-FRET, bovine 14-3-3 zeta | 14-3-3 protein zeta/delta (Bos taurus), P63103 | AID 781, 2007 | inhibition, % at 21.7 µM | hit rate 0.71% among 220,000 | TR-FRET 14-3-3zeta/Dy647-pBad peptide displacement, 1 h;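 active means inhibition above about 70%, limit read from the data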
Tb hexokinase = Trypanosoma brucei hexokinase 1 inhibitors, primary screen, biochemical, G6PDH-coupled NADH absorbance, MLSCN library | inhibition, % at 10 µM | hit rate 0.11% among 220,000 | hexokinase 1 [Trypanosoma brucei] | recombinant TbHK1, G6PDH-coupled NADH A340;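 active means inhibition of 50% or more in the single-dose primary screen; inactive means inhibition below 50%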
Hits are given with their value; . = inactive; ? = inconclusive; / = no result given; [ ] = dose if it differs, or a comment. This is a sample that favours compounds with a hit; in the whole collection about 2.2% have one here.

SMILES	RanGTP-Impb inh	Hck-Nef inh	Runt-SMMHC FRET	Runt-CBFb FRET	14-3-3 Bad inh	Tb hexokinase
O=C(COc1ccc(Cl)cc1)Nc1ccc(Cl)cn1	.	.	.	.	82	.
COc1cc(-n2nc(C)c3c2OC(N)=C(C#N)C3c2ccccc2)c(Cl)c(Br)c1O (stereo not given)	65	.	.	.	.	.
CCOC(=O)N1CCN(Cc2ccccc2Cl)CC1	/	.	.	.	74.6	.
CN1CCCN(C(=O)c2cc(=O)[nH]c3ccccc23)c2nc3ccccc3nc21	.	.	.	.	.	.
C=CCc1ccccc1OCC(=O)N/N=C/c1ccc(OC(C)=O)cc1OC(C)=O	.	.	.	.	.	.
CCc1ccc(NC(=O)CSc2nnc(CNC(=O)c3ccco3)o2)cc1	.	/	/	/	/	/
CCCCN(CCCNC(=O)C1CCN(S(=O)(=O)CC)CC1)c1ccccc1	21.8	.	.	.	.	.
CCCC(c1nnnn1Cc1ccc(OC)cc1)N1CCC(C(N)=O)CC1 (stereo not given)	?	.	.	.	75	.
OCCNc1nc2ccccc2nc1NCCO	.	.	.	.	.	.
CC(=O)Oc1ccc2c3c(c(=O)oc2c1)CCCC3	.	/	/	/	/	/
Cc1cccc(-n2c(N)c(C(=O)NCCN3CCOCC3)c3nc4ccccc4nc32)c1	85	.	61	79	71	.
CC(=O)Nc1cc(NC(C)=O)cc(-c2nc3ccccc3[nH]2)c1	.	.	.	.	.	.
CC1(C)CC(=O)C/C(=N/NC(=O)c2ccc(-c3ccccc3)cc2)C1	24	.	.	.	.	.
O=C(Nc1ccncc1)C1CCN(S(=O)(=O)c2c(Cl)cccc2Cl)CC1	.	/	/	/	/	/
CCCn1nc(NC(=O)c2cccs2)c2cc3ccccc3nc21	61	.	50	/	77[fluorescence artefact?]	.
Cc1nc2ccn(Cc3ccccc3)c(=O)c2cc1C(=O)N1CCN(c2ccccc2)CC1	91.9	/	/	/	/	/
CC(=O)Nc1nnc(Cc2c[nH]c3ccccc23)s1	.	.	.	.	.	.
CCCCn1c(=NC(=O)c2ccc3c(c2)OCO3)c(C#N)cc2c(=O)n3cccc(C)c3nc21	/	.	.	56.4	.	.
N#Cc1ccc(OCC(=O)N/N=C(\CCC(=O)O)c2cccs2)cc1	.	.	.	.	.	.
CCCCn1c(N)c(N(CCOC)C(=O)CN2C(=O)c3ccccc3C2=O)c(=O)[nH]c1=O	.	/	/	/	/	/
O=C(OC(C(=O)NCc1ccc(F)cc1)c1ccccc1)c1ccco1 (stereo not given)	.	/	/	/	/	/
COc1ccc(OC)c(/C=N/NC(=O)CSc2cc(C)nc3c(OC)cccc23)c1	.	.	.	.	86.2	.
N#Cc1c(N)nc2c3c(sc(=N)c2c1N)NC(=O)CC3c1c(F)cccc1Cl (stereo not given)	85	.	.	.	.	.
CCn1c(SCC(=O)NCc2ccco2)nc2ccccc2c1=O	?	.	.	.	.	.
CC1(C)CC(=O)CC(=Nc2ccc(C(=O)O)cc2)C1	45	.	.	.	.	.
SMILES	RanGTP-Impb inh	Hck-Nef inh	Runt-SMMHC FRET	Runt-CBFb FRET	14-3-3 Bad inh	Tb hexokinase
C=CCn1c(=N)c(C(=O)OCC)cc2c(=O)n3cccc(C)c3nc21	/	172.4	/	/	/	.
COCC(=O)N1CCC(Oc2ccc(C(=O)NCCCC3CCCC3)cc2)CC1	.	/	/	/	/	/
COc1ccc(Nc2cc(Cl)nc(N)n2)cc1OC	18.2	.	.	.	.	.
Cc1noc(NS(=O)(=O)c2ccc(NC(=O)c3ccc(N4C(=O)c5ccccc5C4=O)cc3)cc2)c1C	.	.	.	.	.	.
Cc1nc(Cl)sc1C(=O)O	.	.	.	.	.	55.2
CCCS(=O)(=O)c1nc(S(=O)(=O)c2ccc(C)cc2)c(NCc2ccccn2)s1	.	.	.	.	.	.
O=C(C1CCCN(S(=O)(=O)c2cc(Cl)ccc2Cl)C1)N1CCOCC1 (stereo not given)	.	/	/	/	/	/
Cc1nn(-c2ccccc2)c(C)c1NC(=O)COC(=O)c1ccc(O)cc1O	.	/	/	/	/	/
Cc1oc(-c2ccc(Cl)cc2)cc1-c1nn2c(-c3ccoc3C)nnc2s1	.	58.7	.	.	.	.
CSc1nc(-c2ccc(Cl)cc2)c(C#N)c(=O)n1C	.	.	.	.	.	.
Cc1ccc(C2NC(=O)c3c(sc4c3CCN(C)C4)N2)s1 (stereo not given)	114.2	.	135.9	.	.	.
Cc1c(S(=O)(=O)N2CCN(c3ccc(F)cc3)CC2)c(=O)n(C)c(=O)n1C	.	/	/	/	/	/
O=C(Nc1sc2c(c1C(=O)O)CCC2)c1ccccc1	.	.	.	.	83	.
Brc1cccc2sc(N3CCN(c4ccccc4)CC3)nc12	.	.	.	.	87	.
COc1cc(/C=C2\SC(N)=NC2=O)ccc1OCC(=O)Nc1ccc(C)cc1	.	92.6	.	.	97.2[fluorescence artefact?]	.
CC(=Nc1cccc(C)c1)c1sc2ccccc2c1O	25.8	.	67.6	.	.	.
O=C(O)c1ccc(Cl)c(S(=O)(=O)Nc2ccc3[nH]c(=O)[nH]c3c2)c1	22	.	.	.	.	.
CN(C)/C=C/C1=CC(=O)CC(C)(C)C1	.	.	.	.	.	.
O=C(c1cc(COc2ccccc2)on1)N1CCCC(CN2CCOCC2)C1 (stereo not given)	.	/	/	/	/	/
CC(C)N1CC=C2C(C#N)=C(N)C(C#N)(C#N)C(c3ccccc3)C2C1 (stereo not given)	71	.	63	74	.	.
Cn1nc(C(=O)NCC2CCCO2)c2ccccc2c1=O (stereo not given)	.	.	.	.	.	.
Cc1c(OC(=O)CNC(=O)OC(C)(C)C)ccc2c3c(c(=O)oc12)CCC3	/	64.0	83.2	.	.	.
N#Cc1cnn2c3c(cnc12)C(=O)N1CCc2ccccc2C1C3 (stereo not given)	?	.	86	92	.	.
O=C(O)/C=C/c1ccc(S(=O)(=O)Nc2ccc3[nH]c(=O)[nH]c3c2)cc1	27	/	/	/	/	/
